Shown are actives, neighbours in structure and some others; about 3.6% of the full set was active somewhere.
NadD block: inhibitors of Staphylococcus aureus NadD; hit rate 0.78% among 360,000; inhibition, % at 20 µM; purified NadD enzyme, colorimetric absorbance read-out; in the data active means inhibition above about 26%
ATG4B inh: ATG4B (human) cysteine protease inhibition; hit rate 0.51% among 340,000; AID 504462; Q9Y4P1; inhibition, % at 8.33 µM; ATG4B cleavage of LC3-PLA2, NBD-HPC fluorescence, 1 h; in the data active means inhibition above about 40%
Target sequence (Q9Y4P1 whole entry, looked up): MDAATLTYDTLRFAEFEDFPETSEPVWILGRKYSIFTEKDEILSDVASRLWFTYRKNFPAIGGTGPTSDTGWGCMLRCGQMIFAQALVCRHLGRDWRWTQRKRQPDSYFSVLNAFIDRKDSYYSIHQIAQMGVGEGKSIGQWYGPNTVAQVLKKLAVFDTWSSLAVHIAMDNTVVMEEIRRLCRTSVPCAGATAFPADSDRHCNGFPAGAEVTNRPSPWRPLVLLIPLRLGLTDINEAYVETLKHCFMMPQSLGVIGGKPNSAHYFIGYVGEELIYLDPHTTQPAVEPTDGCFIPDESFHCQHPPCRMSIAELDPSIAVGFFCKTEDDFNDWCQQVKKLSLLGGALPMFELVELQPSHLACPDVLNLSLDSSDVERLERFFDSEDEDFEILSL
SENP1 FRET inh: SENP1 (human) catalytic domain inhibition; hit rate 0.21% among 360,000; inhibition, % at 10 µM; recombinant SENP1 catalytic domain, CyPet-SUMO1-YPet FRET cleavage;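 active means inhibition at least 30% at 10 µM, raw YFP signal under a set limit, fluorescence ratio 0.5 to 1.5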;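 further: 0% = enzyme with DMSO and 100% = no enzyme wells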
Target sequence (Q9P0U3 419-644 limits assumed): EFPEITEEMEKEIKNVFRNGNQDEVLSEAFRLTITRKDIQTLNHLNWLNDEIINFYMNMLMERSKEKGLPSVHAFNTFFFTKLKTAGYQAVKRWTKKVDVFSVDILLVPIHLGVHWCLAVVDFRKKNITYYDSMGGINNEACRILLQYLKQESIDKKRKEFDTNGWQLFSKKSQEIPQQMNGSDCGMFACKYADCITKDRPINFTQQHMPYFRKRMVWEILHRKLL
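Compound: 10 µM single point, 0.5% DMSO; Test system: hSENP1 catalytic domain, recombinant; Timing: 50 min reaction at room temperature; Technique: FRET, CFP and YFP emission; Control set: no-enzyme wells low, DMSO-plus-enzyme wells high control.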
UCH37 DUB inh: human UCH37 deubiquitinating enzyme inhibition. Q9Y5K5. purified proteasome/UCH37, Ub-AMC cleavage fluorescence. inhibition, % (test concentration not listed). hit rate 0.33% among 330,000. AID 588478;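 active means mean inhibition over replicate wells above about 20%, limit read from the data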;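 further: 0% = compound-free wells with enzyme and 100% = wells lacking proteasome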
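Material: Human UCH37 enzyme supplied as purified proteasome complex | Schedule: 30 min compound-proteasome preincubation then 25 min substrate reaction, room temperature | Detection: AMC fluorescence from Ub-AMC cleavage, excitation 355 nm, emission 460 nm | Benchmarks: Wells without proteasome as full block, compound-free enzyme plus substrate as uninhibited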
GRIN3A LBD mod: modulators (binders) of human NR3A ligand-binding domain | Tm shift relative to glycine control, % at 25 µM | NR3A LBD differential scanning fluorimetry, Tm shift; 0% = protein alone, 100% = glycine-bound protein | hit rate 2.5% among 340,000;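 active means melting temperature shift of at least 10% of the positive control shift, at one fixed dose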
UCH37 reconfirm: UCH37 Ub-AMC cleavage inhibition, confirmed. hit rate 27% among 480. AID 624100. inhibition, % at 20 µM. Proteasome-bound UCH37, Ub-AMC cleavage fluorescence. shares compounds with UCH37 DUB inh;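 active means average inhibition over replicates above about 50%, so the earlier screening hit is confirmed, limit read from the data; inactive means the rest, counted as false positives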;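 further: based on cleavage rate fitted by regression over a 30 min kinetic read; 0% = proteasome plus Ub-AMC and 100% = Ub-AMC without proteasome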
Active calls of the source: *; . = no result shown.

SMILES	NadD block	ATG4B inh	SENP1 FRET inh	UCH37 DUB inh	GRIN3A LBD mod	UCH37 reconfirm
O=C(O)CCCN1C(=O)/C(=C\c2ccc(-c3nc4ccccc4s3)o2)SC1=S	8	0	-49	39*	0	44
Cc1ccccc1-c1nc2ccccc2c(=O)n1N=Cc1ccccc1[N+](=O)[O-]	.	.	.	3	.	.
CN(C)/C=C/C1=C([N+](=O)[O-])C(c2cccc([N+](=O)[O-])c2)NC(=O)N1 (configuration not stated)	3	1	-1	27*	-1	21
Cn1c(SC(C(=O)Nc2ccc(F)cc2)c2ccccc2)nc2ccccc21 (configuration not stated)	13	-8	0	45*	3	-5
O=S(=O)(NCCC1=CCCCC1)c1cccc(S(=O)(=O)N2CCOCC2)c1	-4	-5	1	58*	5	59*
CC(=O)Nc1ccc(NC(=S)NC(=O)/C=C/c2ccc(Cl)cc2)cc1	-2	-6	2	8	-5	.
O=C(O)CN1C(=O)/C(=C\c2cc(Br)ccc2OCc2ccc(F)cc2)SC1=S	9	22	3	27*	29*	69*
Cc1ccc(-c2ccc(C=Nn3cnnc3)o2)cc1	.	.	.	-32	.	.
O=C(O)c1cc(-c2ccc(/C=C3/SC(=S)N(Cc4ccccc4)C3=O)o2)ccc1Cl	20	16	-25	45*	2	60*
O=C1CSC(=NN=Cc2cccs2)N1Cc1ccc(F)cc1	.	.	.	2	.	.
CC(CC(=O)Nc1ccc(Cl)c(C(F)(F)F)c1)=NNC(=O)c1cc2ccccc2cc1O	.	.	.	-19	.	.
Cc1ccc(C(=O)NC2(O)C(=O)c3ccccc3C2=O)cc1C	-4	-6	3	78*	-2	61*
CCOc1ccc(/C=C2/SC(=S)N(C(C(=O)O)c3ccccc3)C2=O)cc1OCC (configuration not stated)	19	16	-47	51*	4	12
O=C(c1cccs1)N1CCN(S(=O)(=O)N2CCOCC2)CC1	1	-17	1	36*	-1	24
c1ccc2c(c1)OCc1cn[nH]c1-2	-7	-1	1	4	0	.
C/C(=C\C(=O)C(F)(F)F)Nc1ccc(C(F)(F)F)cc1	3	-3	2	46*	-1	6
Cc1cc(NC(=O)Nc2cccc(Cl)c2)no1	-8	.	0	.	.	.
C[C@H]1COC2=C1C(=O)C(=O)c1c2ccc2c1CCCC2(C)C	11	-26	3	41*	-10	75*
CCCc1[nH]n(-c2ccc([N+](=O)[O-])cc2)c(=O)c1C=NCCc1ccc(OC)c(OC)c1	-14	-2	3	10	-1	.
O=C(NN=C/C=C/c1ccccc1)c1cccnc1	.	.	.	9	.	.
CC(=O)N(N=C1Sc2ccccc2C1=O)c1ccccc1	.	.	.	31*	.	19
CCN1CCN(c2ccc(NC(=O)c3ccc(Br)o3)cc2)CC1	-8	-6	-2	8	-2	.
O=C(NC1(O)C(=O)c2ccccc2C1=O)c1ccc(C(F)(F)F)cc1	-3	5	3	79*	3	69*
COc1cccc(NC(=O)Nc2ccc3c(c2)nc(C)n3C)c1	2	-10	0	5	-1	.
CCSC1=C(C#N)C2(CCCC2)C(C#N)=C(N)N1	2	-4	-11	43*	-2	13
SMILES	NadD block	ATG4B inh	SENP1 FRET inh	UCH37 DUB inh	GRIN3A LBD mod	UCH37 reconfirm
Cc1ccc(S(=O)(=O)NCC(=O)NN=Cc2ccccc2O)cc1	.	.	.	-24	.	.
COc1ccc(C=NNC(=S)NCCc2ccccc2)cc1	.	.	.	3	.	.
O=C(CCN1C(=O)/C(=C/c2cccs2)SC1=S)Nc1ccc(C(=O)O)c(O)c1	5	39	-3	26*	1	18
C[C@H](CO)N1C[C@H](C)[C@@H](CN(C)S(=O)(=O)c2ccc(F)cc2)Oc2ccc(NC(=O)Nc3ccccc3)cc2C1=O	12	-8	1	1	1	.
NC(CCN1CCCCC1)=NO	.	.	.	6	.	.
FC(F)Oc1ccc(C=Nn2c(Cc3ccc(Br)cc3)n[nH]c2=S)cc1	.	.	.	4	.	.
CC1(C)CC(=O)C2=C(C1)N(Cc1ccco1)C(=O)C2(NC(=O)c1cccnc1)C(F)(F)F (configuration not stated)	4	7	0	-1	-2	.
COc1cc2c(cc1NC(=O)C1CCCO1)oc1ccccc12 (configuration not stated)	-6	18	-1	1	1	.
C[C@]12CCC3c4ccc(O)cc4CCC3C1CCC2=NN (some centres not stated)	.	.	.	3	.	.
O=S(=O)(NCc1ccc(F)cc1)c1ccccc1Br	-10	-11	2	35*	-1	-11
Cc1[nH]n(-c2ccccc2)c(=O)c1C(C[N+](=O)[O-])c1ccc(Cl)cc1 (configuration not stated)	4	9	1	41*	-6	-1
CC1(C)OC(c2ccccc2)=C/C(=C/C=Nc2ccccc2)O1	6	6	-19	48*	-2	-18
Cc1ccc(C(C[N+](=O)[O-])c2c(C)[nH]n(-c3ccccc3)c2=O)cc1 (configuration not stated)	1	10	-5	53*	6	4
CN1CCN(C2=CC3=CC(=C(C#N)C#N)CCC3CC2)CC1 (configuration not stated)	-6	-185	-36	26*	4	15
CCOc1c(O)ccc(/C=C2\SC(=S)NC2=O)c1[N+](=O)[O-]	1	5	0	59*	6	63*
CCN1/C(=C/c2ccc3cc(C)ccc3[n+]2CC)Sc2ccccc21	17	15	94	36*	-3	44
Cc1ccc(Nc2c(-c3ccc(N(C)C)cc3)nc3ncccn23)cc1	6	7	-33	-9	0	.
O=C(NNC(=O)c1cccs1)c1ccc(Br)cc1	3	-3	2	1	-2	.
Clc1ccc(CNC2CCCC2)c(Cl)c1	-2	5	-3	3	-1	.
COc1ccc(NC(=O)C2CCCCN2N)cc1OC (configuration not stated)	-3	-8	1	29*	5	46
CCOc1cc(C=NNC(=O)c2ccc(C)nc2)cc([N+](=O)[O-])c1O	.	.	.	27*	.	24
CC(=O)N(N=C1Sc2ccccc2C1=O)c1ccccc1C	.	.	.	83*	.	62*
O=c1cc(-c2ccc(O)cc2)oc2c(O)c(O)c(O)c(O)c12	1	9	-11	69*	-11	22

Compound activity (PubChem BioAssay)
